Sampled rows, rich in hits. Any-hit rate of the full collection: about 3.5%.
MrgX1 allo act – allosterically activates human MrgX1 receptor signaling; Q96LB2; MrgX1-HEK293, Fluo-4 calcium flux, FDSS; hits give high values; B-score at 10 µM; 0.63% of 310,000 active; AID 588675;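 active means plate-corrected calcium response at least 3 library SD above typical, normal starting fluorescence, not activating the receptor alone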;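 further: compound read alongside a low EC10 to EC30 dose of BAM8-22 agonist; peak minus trough fluorescence over baseline measured at the second addition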
Target sequence (Q96LB2 whole entry, looked up): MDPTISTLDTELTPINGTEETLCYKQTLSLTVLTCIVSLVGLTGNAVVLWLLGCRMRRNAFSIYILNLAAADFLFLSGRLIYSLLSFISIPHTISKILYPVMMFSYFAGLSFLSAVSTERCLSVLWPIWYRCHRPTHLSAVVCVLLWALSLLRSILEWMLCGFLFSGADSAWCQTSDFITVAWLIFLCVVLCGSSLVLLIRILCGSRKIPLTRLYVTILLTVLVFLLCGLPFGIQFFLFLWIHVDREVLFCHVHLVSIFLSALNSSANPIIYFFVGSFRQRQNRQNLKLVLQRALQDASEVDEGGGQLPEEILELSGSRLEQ
MrgX1 antag – blocks BAM8-22 activation of human MrgX1 receptor; Q96LB2; MRGX1-HEK293 calcium flux, Fluo-4, BAM8-22 antagonism; hits give low values; B-score at 10 µM; 1.3% of 310,000 active;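 active means calcium-response B-score plate-corrected more than 3 library SD below zero, starting fluorescence within 5 deviations, no agonist response on first addition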;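 further: peak minus trough fluorescence over baseline after final BAM8-22 challenge near maximal dose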
RGS4 block – inhibitors of human RGS4 | HEK293 M3R/RGS4 inducible, Fluo-4 calcium flux; hits give high values; triggered by carbachol at its EC20 | B-score at 10 µM | 0.45% of 310,000 active;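 active means B-score, a plate-corrected calcium signal, over three deviations above library mean, with baseline fluorescence within five deviations of library mean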;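 further: RGS4 expression induced by doxycycline in cells with stable M3 receptor; B-score is computed from the integrated fluorescence ratio over baseline after carbachol; higher B-score means a larger calcium signal and so more RGS4 inhibition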
Target sequence (P49798 whole entry, looked up): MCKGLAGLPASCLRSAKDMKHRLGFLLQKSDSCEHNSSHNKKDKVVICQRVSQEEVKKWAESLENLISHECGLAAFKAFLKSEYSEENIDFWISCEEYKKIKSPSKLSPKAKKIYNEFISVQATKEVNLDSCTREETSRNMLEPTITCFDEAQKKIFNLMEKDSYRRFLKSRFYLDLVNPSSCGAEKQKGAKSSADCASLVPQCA
RGS4 act – potentiators or activators of RGS4 | HEK293 M3R/inducible RGS4, carbachol calcium flux Fluo4; hits give low values | AID 463111 | 0.92% of 310,000 active | B-score at 10 µM;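 active means B-score of the integrated calcium signal more than 4 SD below the library mean, with starting fluorescence not abnormally high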;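 further: negative B-score means reduced calcium response which marks RGS4 activation or potentiation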
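Reagent: ECmax carbachol challenge; Test system: M3R-expressing HEK293 line, RGS4 induced by doxycycline; Schedule: overnight RGS4 induction, 30 min dye load 37 °C, 20 min compound RT; Detection: calcium dye Fluo4 fluorescence; Read-out: Agonist-evoked peak-minus-minimum fluorescence over baseline, integrated ratio, B score.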
MrgX1 agonist – agonists of human MrgX1 receptor | MrgX1-HEK293 cells, Fluo-4 calcium fluorescence, agonist mode; hits give high values | Q96LB2 | B-score at 10 µM | 0.44% of 310,000 active | AID 588627;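 active means calcium response B-score plate-corrected fluorescence ratio at least 3 library SD, with starting fluorescence B-score inside 5 SD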
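Material: MrgX1-expressing HEK293 cells / Dosing: compound as first of three additions / Incubation: overnight seeding, then 1 h dark dye loading / Signal: Fluo-4 NW calcium fluorescence / Evaluation: B-scored fluorescence response ratio / Benchmarks: positive and negative control wells on each plate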
* marks the source's active call; other numbers are inactive results; i = inactive; . = no result shown; ! = not confirmed by another sample.

SMILES | MrgX1 allo act | MrgX1 antag | RGS4 block | RGS4 act | MrgX1 agonist
CC(=O)C1=C(C)OC(N)=C(C#N)C1c1cc([N+](=O)[O-])ccc1Cl (stereo not given) | i | i | i | i | i
Clc1ccsc1-c1ccc2ccccc2n1 | i | i | i | i | i
COc1ccc(NC(=O)/C=C/c2ccc(Br)o2)cn1 | i | -7.18* | i | i | i
O=C(c1ccc2c(=O)n3c(nc2c1)CCCCC3)N1CCc2ccccc21 | i | i | i | i | i
O=Cc1ccccc1-c1cn(CCCOCc2ccccc2)nn1 | i | i | i | i | i
OC(c1cccs1)(c1cccs1)C1C[N+]2(CF)CCC1CC2 (stereo not given) | i | i | i | -8.38* | i
O=C(NCCc1ccccc1Cl)c1ccc2nc3ccccc3c(=O)n2c1 | i | i | i | i | i
C(=Nc1cccc2c(N=Cc3ccco3)cccc12)c1ccco1 | i | i | i | i | 39*
COc1ccc(NC(=S)N2CCC(NC(=O)c3cccc(C)c3)CC2)cc1 | i | i | i | i | i
CC1C(=O)N2CCCc3cc(S(=O)(=O)N(C)c4ccccc4)cc1c32 (stereo not given) | i | i | i | i | i
CC(=O)Nc1ccc(S(=O)(=O)N2CCN=C2SCc2ccc([N+](=O)[O-])cc2)cc1 | i | i | i | i | i
CCCCn1c(C(C)NC(=O)CC)nc2ccccc21 (stereo not given) | i | i | i | i | i
CCOC(=O)C1CCN(c2cc3c(cc2NC(=O)c2ccccc2OCC)n(C)c(=O)n3C)CC1 | i | i | i | -7.79* | i
C/C(=N\O)c1ccccc1C(=O)O | i | -6.25* | i | i | i
Cc1ccc(-n2c(O)c(/C=N/n3cnnc3)c3ccccc3c2=O)cc1 | 9.35*! | i | i | i | i
CC(=O)c1c(O)c(C)c(-c2ccccc2)n(-c2ccccc2)c1=O | i | i | i | i | i
COc1ccc(C(=O)NNC(=S)NC(=O)c2ccc(Br)o2)cc1OC | i | i | i | i | 52.7*
Cc1cccc(-n2c(C)cc(C=C3C(=O)c4ccccc4C3=O)c2C)c1 | i | i | i | -10* | i
O=[N+]([O-])c1ccc(S(=O)(=O)c2cccc(C(F)(F)F)c2)nc1 | i | i | i | i | i
O=C(CSc1nc2ccccc2o1)N1CCCC1 | i | i | i | i | i
CCCOC(=O)C1=C(C)NC2=C(C(=O)CCC2)C1c1ccc(N(C)C)cc1 (stereo not given) | i | i | i | -7.19* | i
COc1ccc(CCNC(=O)COC(=O)Cn2cnc3ccccc3c2=O)cc1 | i | i | i | i | i
O=C(Nc1ccccc1N(C(=O)c1ccco1)S(=O)(=O)c1cccs1)c1ccco1 | 11.5* | i | i | i | i
CCOc1cccc2sc(Nc3nc4ccc(NC(C)=O)cc4s3)nc12 | i | i | i | i | i
COc1ccc(N/C(=C2\CCCC2=O)C2CCCCC2)cc1 | i | i | i | i | i
SMILES | MrgX1 allo act | MrgX1 antag | RGS4 block | RGS4 act | MrgX1 agonist
O=C(/C=C/Nc1ccc(F)cc1)c1cccs1 | i | -5.04* | i | i | i
CCn1ccnc1CN1CCc2c([nH]c3ccccc23)C1C1CCCCC1 (stereo not given) | i | i | i | -7.57* | i
O=C(N/N=C/c1c[nH]c2ccc(Br)cc12)c1ccc2c(c1)OCO2 | i | i | i | i | 45.1*
CC1CCN(c2ccccc2NC(=O)c2cc3ccccc3o2)CC1 | i | i | i | -7.41* | i
Cc1nc(-c2ccccc2OC(F)(F)F)[nH]c(=O)c1Cl | i | i | i | i | i
CC(=O)c1ccc(C(=O)N2CCc3c([nH]c4ccccc34)C2c2cccc(C)n2)s1 (stereo not given) | i | i | i | i | i
O=C(N/N=C/c1ccc(O)cc1)c1[nH]c2ccc(Br)cc2c1-c1ccccc1 | i | i | i | i | i
COc1ccc(CNC(=O)CN2C(=O)NC(C)(c3cccc4ccccc34)C2=O)cc1OC (stereo not given) | i | i | i | i | i
CCn1c(O)c(/C=N/N=C/c2ccccc2)c2ccc(C3=NNC(=O)CC3)cc21 | i | -4.76* | i | i | i
Fc1ccc(C(CCCn2nnc(-c3cccnc3)n2)c2ccc(F)cc2)cc1 | i | i | i | -8.74* | i
O=C(c1ccco1)N(CCC(c1ccccc1)c1ccco1)Cc1ccco1 (stereo not given) | i | -6.38* | i | i | i
O=C(CCN1CCC(c2ccc(Cl)s2)=N1)c1ccc(Cl)s1 | i | -4.87* | i | i | i
COC(=O)c1ccccc1OCCCOc1ccc(C=O)cc1OC | i | i | i | i | i
Clc1ccc(CSc2nnc(-c3sccc3-n3cccc3)o2)cc1 | i | -4.78* | i | i | i
O=C(N/N=C/c1ccc(-c2ccc(Cl)c(C(=O)O)c2)o1)c1cc2c(ccc3ccccc32)o1 | i | -9.81* | i | i | i
CCOC(=O)c1c(C)[nH]c(C(=O)CN2C(=O)NC(CC)(c3ccccc3)C2=O)c1C (stereo not given) | i | i | i | i | i
CCOC(=O)C1CCCN(C(=O)c2cc3cc(Br)ccc3oc2=O)C1 (stereo not given) | i | i | i | i | i
Cc1ccc(NC(=O)CC2Oc3ccc(C)cc3NC2=O)c(C)c1 (stereo not given) | i | i | i | i | i
O=C(Nc1ccc(-c2nc3ccccc3o2)cc1)c1ccc(N2CCOCC2)c([N+](=O)[O-])c1 | i | -6.54* | i | i | i
O=C(c1ccccc1-c1ccccc1)N1CCCC1 | i | i | i | i | i
COCCNC(=O)C(c1ccco1)N(C(=O)Cn1nnc2ccccc21)c1ccc(C)cc1C (stereo not given) | 7.92* | i | i | i | i
CC1Cc2nc(SCC(=O)NCC3CCCO3)n(C)c(=O)c2S1 (stereo not given) | i | i | i | i | i
Cc1cc(C)cc(-n2cccc2/C=C2/C(=N)N3C(=NC2=O)SN=C3S(C)(=O)=O)c1 | i | i | i | i | i
CN(C)/C=C1/C(=O)N(c2ccc([N+](=O)[O-])cc2)N=C1c1ccccc1 | i | i | i | i | 34.8*
CNc1nc(N)c(C(=O)Nc2cc(C)on2)s1 | i | i | i | i | i
